AHR activator = activates the human aryl hydrocarbon receptor. P35869. AHR-responsive luciferase reporter cells, luminescence. activation, % at 5 µM. 320,000 compounds, 2.5% hits. AID 2796; in the data active = activation above about 47%;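 note: 0% = vehicle wells and 100% = reference agonist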
FXN GAA850 act = activators of GAA850 frataxin (FXN) promoter; HEK293 lucGAA850 FXN promoter luciferase reporter, 24 h; percent of 10 µM SAHA response; activation, % at 6 µM; 360,000 compounds, 0.56% hits; AID 540364;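 active = activation above the average of all compounds screened plus 3 SD, cutoff fixed separately per campaign, cut at about 7.5% in these data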;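 note: 0% = DMSO wells and 100% = 10 µM SAHA wells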
HTR2A ag = agonists of mouse serotonin 5-HT2A receptor (HTR2A) | P35363 | CHO-K1 mHTR2A beta-arrestin complementation, luminescence; percent of 30 µM serotonin response | activation, % at 7.6 µM | 360,000 compounds, 0.66% hits;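 active = activation above a run cutoff, the mean activation of all tested compounds plus 3 SD, cut at about 14% in these data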;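 note: 0% = plate median of compound wells and 100% = 30 µM serotonin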
MC4R barr agon = activates human MC4R beta-arrestin recruitment | P32245 | U2OS MC4R beta-arrestin complementation, luminescence; percent of melanotan II response, DMSO zero | activation, % at 8.9 µM | 360,000 compounds, 0.98% hits | AID 540308;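 active = activation above a per-plate cutoff, the mean activation of sample wells on that plate plus 3 SD, cut at about 8% in these data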
MC4R antag cAMP = antagonists of human melanocortin 4 receptor (MC4R). 360,000 compounds, 0.48% hits. AID 540295. P32245. MC4R-expressing cells, MTII-stimulated cAMP, LANCE TR-FRET. inhibition, % at 6.5 µM;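 active = inhibition above its plate's cutoff, the mean of tested wells on that plate plus 3 SD, cut at about 29% in these data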;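 note: 0% = Melanotan II alone and 100% = Melanotan II plus saturating MCL0020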
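Assay system: human MC4R-expressing U2OS cells; reagent: Melanotan II stimulation of cells; dosing: 6.5 µM single dose; timing: compound 30 min, challenge 1 h, detection 1 h; signal: TR-FRET cAMP assay; replicates: one well per compound, no replicates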
GAA30 counter = counter-screen for GAA850 frataxin promoter activators: GAA30 promoter activation; 1,900 compounds, 66% hits; activation, % at 6 µM; shares compounds with FXN GAA850 act; AID 588350; HEK293 lucGAA30 FXN promoter luciferase, 24 h; DMSO = 0%, 5 µM ipriflavone = 100%;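 active = mean activation above the mean of solvent-only control wells plus 3 SD, cut at about 22% in these data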;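 note: counterscreen of GAA850 promoter hits where activity marks nonselective or luminescence artifacts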
FXN GAA850 conf = confirmation of GAA850 frataxin (FXN) promoter activators | HEK293 lucGAA850 FXN promoter luciferase reporter, 24 h; 100% = activation by SAHA | activation, % at 6 µM | 1,900 compounds, 86% hits | shares compounds with FXN GAA850 act | AID 588351;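 active = mean activation above a set limit taken from the primary screen, cut at about 8% in these data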;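 note: 0% = DMSO wells and 100% = 10 µM SAHA wells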
Active calls of the source: *; . = no result shown; ! = a repeat was not active. This is a sample that favours compounds with a hit; in the whole collection about 4.7% have one here.

SMILES	AHR activator	FXN GAA850 act	HTR2A ag	MC4R barr agon	MC4R antag cAMP	GAA30 counter	FXN GAA850 conf
O=C(Cc1ccccc1)N1CCc2ccccc21	3	4	1	-2	0	.	.
O=C(N/N=C/C(Br)=C/c1ccccc1)c1ccccc1F	17	8.5*	-1	2	-15	110*	42*
O=C(NCC1COc2ccccc2O1)c1ccccc1 (stereo not drawn)	11	7.6*	2	2	-1	88*	27*
CCN(CC)c1ccc(CN(C(=O)c2cccs2)C2CCS(=O)(=O)C2)cc1 (stereo not drawn)	2	3	7	-1	7	.	.
CC(=O)Nc1ccc(-c2csc(N/N=C(/C)c3ccccc3)n2)cc1	0	-2	-4	-1	8	.	.
O=C(CN1C(=O)NC2(CCCc3ccccc32)C1=O)Nc1cc(F)ccc1F (stereo not drawn)	7	1	4	1	1	.	.
COc1cc(C(=O)O[C@H]2CC(C)=CC[C@@]3(C)CC[C@@](O)(C(C)C)[C@H]23)ccc1O	2	16*	-2	2	0	29*	8.1*
CC(C)(C)N1C(=O)[C@H]2[C@@H](c3ccc(Br)cc3)N3C(=O)N(c4cccc(Cl)c4)C(=O)[C@@]3(Cc3ccccc3)[C@H]2C1=O	0	12*	5	1	11	16	14*
COc1ccccc1OCCCn1c(=O)oc2ccccc21	18	3	0	-1	8	.	.
COc1ccccc1-c1ccc2c(c1)C(C)(Cc1cccc(C#N)c1)C(=O)N2 (stereo not drawn)	.	11*	4	0	4	10	8.1*
Cn1c(NC(=O)c2ccc(F)c(F)c2)cc(=O)n(C)c1=O	2	-1	-2	0	12	.	.
CO[C@H]1CN(C)C(=O)c2ccc(NS(=O)(=O)c3ccccc3F)cc2OC[C@H](C)NC[C@@H]1C	.	.	3	.	.	.	.
CCOC(=O)c1ccc2[nH]c3c(c2c1)CCCCC3=O	0	8.1*	-4	0	2	65*	25*
COc1cc2nc(=S)n3[nH]c(CCn4nc(C)cc4C)nc3c2cc1OC	1	19*	-6	-3	1	32*	17*
Cc1cc(C(=O)O)c2ccccc2n1	1	-1	2	0	13	.	.
O=C(NCc1nnnn1-c1ccc(F)c(F)c1)c1cc2ccccc2o1	0	1	-8	-3	-7	.	.
Cc1c(Nc2cc(N3CCOCC3)c3nonc3c2[N+](=O)[O-])c(=O)n(-c2ccccc2)n1C	1	.	.	.	.	.	.
O=C(CSc1nc(-c2ccc(F)cc2)cs1)N1CCOCC1	-3	8.1*	1	-1	-4	74*	27*
O=C(Cc1c(F)cccc1Cl)NCCc1c[nH]c2ccccc12	-5	1	1	0	2	.	.
CCOC(=O)c1cc2c(=O)n3ccccc3nc2n(CCOC)c1=NC(=O)C(C)(C)C	1	10*	4	1	6	92*	35*
Cn1c(=NC(=O)c2cccc([N+](=O)[O-])c2)sc2ccccc21	19	9.1*	5	-1	-6	120*	36*
COC(=O)c1ccc(=O)c2nc3/c(=C/O)c(O)cc(=O)c3[nH]c12	1	0	-1	-2	-2	.	.
NS(=O)(=O)c1cccc(NC(=O)c2cncc(Br)c2)c1	7	0	-4	-2	-10	.	.
O=C(Nc1ccccc1O)c1ccc(NS(=O)(=O)c2cccc3cccnc23)cc1	14	20*	-9	-2	14	56*	73*
Cc1cc(C)cc(NC(=O)/C=C/c2ccc([N+](=O)[O-])s2)c1	3	8.7*	-1	5	-1	-29	18*
SMILES	AHR activator	FXN GAA850 act	HTR2A ag	MC4R barr agon	MC4R antag cAMP	GAA30 counter	FXN GAA850 conf
CCc1ccc(NC(=S)NC(=O)c2c(-c3ccccc3Cl)noc2C)cc1	2	-1	-6	-1	24	.	.
Clc1ccc2c(c1)-c1ccccc1C1=NCCN12	.	33*	5	-3	-13	-1	139*
CC(=O)c1ccc(OCC(O)CN2CCN(Cc3ccc4c(c3)OCO4)CC2)cc1 (stereo not drawn)	-1	9.3*!	-3	-1	0	22*	6
COCCn1c(C)cc(C(=O)Cn2nc(C(=O)O)c3ccccc3c2=O)c1C	5	9.4*	0	-1	-10	98*	35*
O=C(Nc1cccc(C(F)(F)F)c1)c1cncs1	42	0	-10	1	22	.	.
COc1ccc(-c2cc3nc(C)cc(C)n3n2)cc1	40	6	2	-1	0	.	.
CCN(CC)S(=O)(=O)c1cccc(NC(=O)CCNC(=O)c2ccc([N+](=O)[O-])cc2)c1	2	2	2	1	12	.	.
CCOC(=O)[C@]12CCCC=C1N(CCc1ccc(OC)c(OC)c1)C(=O)[C@H](CC(=O)N1CCCC1)C2	.	.	-1	.	.	.	.
Cc1ccc(-c2noc(-c3ccccc3F)n2)cc1	13	8.1*	4	3	5	135*	45*
CCN(C(=O)COC(=O)c1cccc(S(=O)(=O)NCc2ccccc2)c1)c1ccccc1	.	-1	-13	-3	5	.	.
NC1(C(=O)O)CSSC1	.	9.8*	-2	0	-3	-20	25*
N#C/C(=C/c1ccc(N2CCOCC2)o1)c1ccc(Cl)cc1	4	20*	-5	7	12	119*	47*
CCN(CC)Cc1cc2[nH]c3c4ccc(Cl)cc4ncc3c2cc1OC	.	0	-1	-1	6	.	.
Cc1[nH]nc(Nc2ccc(O)cc2)c1[N+](=O)[O-]	-4	1	0	-1	6	.	.
COc1ccc2nc(SC(C(=O)c3ccccc3)c3ccccc3)nc(C)c2c1 (stereo not drawn)	1	11*	-3	-1	-10	20	19*
COc1ccc(CC2NCCC3=CC(=O)CCC32)cc1O (stereo not drawn)	4	1	-4	-1	3	.	.
O=C(NCc1cccs1)C1C(=O)Nc2ccccc2C(=O)N1C1CCCC1 (stereo not drawn)	.	.	3	.	.	.	.
CN(C)c1ccc(-c2nnn(Cc3ccccc3Br)n2)cc1	7	12*	-4	-2	11	70*	26*
COc1ccc(OC)c(NC(=O)CN2CCc3ccccc3C2)c1	5	-2	1	0	7	.	.
